Test results reported in ChEMBL document CHEMBL4699573, “Design, Synthesis, and Pharmacological Evaluation of Analogues Derived from the PLEV Tetrapeptide as Protein-Protein Interaction Modulators of Voltage-Gated Sodium Channel 1.6” (J Med Chem, 2020).
Active and inactive are the calls of the source. The calls are words filed in the database; no cut-off is given here. Residues, ends and D or L forms follow the SMILES beside them. *: point of attachment. Adamantane1carbonyl = O=C(C12CC3CC(CC(C3)C1)C2)*; OtBu = CC(C)(C)O*

Experiments:
HEK293 [1] = test: Modulation of recombinant human FGF141b (1 to 252 residues)-recombinant human Nav1.6 C-terminal tail (1763 to 1976 residues) protein-protein interaction expressed in HEK293 cells assessed as relative luminescence value at 50 uM measured at 2 mins interval for 20 mins by split-luciferase complementation assay relative to control; assay type: cell-based; conditions: filed as modulator, time min 2-20
Outline: (§1)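 Double-stable HEK293 line expressing CLuc-FGF14 and CD4-Nav1.6-C-tail-NLuc, kept on G418 and puromycin. Cells seeded for 24 h, then given compound for 1 h in serum-free, phenol red-free DMEM/F12 with a final 0.5% DMSO: 50 μM for screening, 0.25–100 μM over eight concentrations for dose-response; n = 4. D-luciferin added and read every 2 min for 20 min at 37 °C. Peak luminescence expressed as percent of per-plate DMSO mean (n = 32). IC50 from four-parameter nonlinear fit. At least 3 experiments.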

[2] = Modulation of recombinant human FGF141b (1 to 252 residues)-recombinant human Nav1.6 C-terminal tail (1763 to 1976 residues) protein-protein interaction expressed in HEK293 cells measured at 2 mins interval for 20 mins by split-luciferase complementation assay; assay type: cell-based; outline: as §1
HEK293 [3] = test: Modulation of recombinant human FGF141b (1 to 252 residues)-recombinant human Nav1.6 C-terminal tail (1763 to 1976 residues) protein-protein interaction expressed in HEK293 cells measured at 2 mins interval for 20 mins by split-luciferase complementation assay relative to control; assay type: cell-based; conditions: filed as modulator, time min 2-20; outline: as §1
HEK293 [4] = test: Inhibition of full-length Photinus pyralis luciferase transfected in HEK293 cells at 25 uM incubated for 1 hrs by split-luciferase complementation assay; assay type: cell-based
Outline: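 HEK293 cells transfected with full-length Photinus pyralis luciferase, then treated 1 h with 25 μM compound (n = 4) or 0.5% DMSO (n = 32). Luminescence read after D-luciferin addition, as in the LCA, normalized to per-plate DMSO controls. One-way ANOVA with Dunnett's test.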

[5] = target: T1, Sodium channel protein type 8 subunit alpha (Homo sapiens, UniProt Q9UQD0); test: Binding affinity to human recombinant Nav1.6 C-terminal domain expressed in Escherichia coli BL21 assessed as dissociation constant by SPR analysis
Outline: (§2)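 Biacore T100 runs with FGF14 (17,896 RU) or Nav1.6 C-tail (6,800 RU) amine-coupled on CM5 at pH 5.5. Compounds at 0.195–200 μM in PBS, 0.005% Tween-20, 2% DMSO; 50 μL/min at 25 °C. 120 s association, 150 s dissociation, DMSO calibration, blank subtraction. Rates from a Langmuir 1:1 fit; KD averages the kinetic and steady-state values. At least duplicate experiments.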
Target sequence in this assay (Q9UQD0 whole entry, the tested form may be a part): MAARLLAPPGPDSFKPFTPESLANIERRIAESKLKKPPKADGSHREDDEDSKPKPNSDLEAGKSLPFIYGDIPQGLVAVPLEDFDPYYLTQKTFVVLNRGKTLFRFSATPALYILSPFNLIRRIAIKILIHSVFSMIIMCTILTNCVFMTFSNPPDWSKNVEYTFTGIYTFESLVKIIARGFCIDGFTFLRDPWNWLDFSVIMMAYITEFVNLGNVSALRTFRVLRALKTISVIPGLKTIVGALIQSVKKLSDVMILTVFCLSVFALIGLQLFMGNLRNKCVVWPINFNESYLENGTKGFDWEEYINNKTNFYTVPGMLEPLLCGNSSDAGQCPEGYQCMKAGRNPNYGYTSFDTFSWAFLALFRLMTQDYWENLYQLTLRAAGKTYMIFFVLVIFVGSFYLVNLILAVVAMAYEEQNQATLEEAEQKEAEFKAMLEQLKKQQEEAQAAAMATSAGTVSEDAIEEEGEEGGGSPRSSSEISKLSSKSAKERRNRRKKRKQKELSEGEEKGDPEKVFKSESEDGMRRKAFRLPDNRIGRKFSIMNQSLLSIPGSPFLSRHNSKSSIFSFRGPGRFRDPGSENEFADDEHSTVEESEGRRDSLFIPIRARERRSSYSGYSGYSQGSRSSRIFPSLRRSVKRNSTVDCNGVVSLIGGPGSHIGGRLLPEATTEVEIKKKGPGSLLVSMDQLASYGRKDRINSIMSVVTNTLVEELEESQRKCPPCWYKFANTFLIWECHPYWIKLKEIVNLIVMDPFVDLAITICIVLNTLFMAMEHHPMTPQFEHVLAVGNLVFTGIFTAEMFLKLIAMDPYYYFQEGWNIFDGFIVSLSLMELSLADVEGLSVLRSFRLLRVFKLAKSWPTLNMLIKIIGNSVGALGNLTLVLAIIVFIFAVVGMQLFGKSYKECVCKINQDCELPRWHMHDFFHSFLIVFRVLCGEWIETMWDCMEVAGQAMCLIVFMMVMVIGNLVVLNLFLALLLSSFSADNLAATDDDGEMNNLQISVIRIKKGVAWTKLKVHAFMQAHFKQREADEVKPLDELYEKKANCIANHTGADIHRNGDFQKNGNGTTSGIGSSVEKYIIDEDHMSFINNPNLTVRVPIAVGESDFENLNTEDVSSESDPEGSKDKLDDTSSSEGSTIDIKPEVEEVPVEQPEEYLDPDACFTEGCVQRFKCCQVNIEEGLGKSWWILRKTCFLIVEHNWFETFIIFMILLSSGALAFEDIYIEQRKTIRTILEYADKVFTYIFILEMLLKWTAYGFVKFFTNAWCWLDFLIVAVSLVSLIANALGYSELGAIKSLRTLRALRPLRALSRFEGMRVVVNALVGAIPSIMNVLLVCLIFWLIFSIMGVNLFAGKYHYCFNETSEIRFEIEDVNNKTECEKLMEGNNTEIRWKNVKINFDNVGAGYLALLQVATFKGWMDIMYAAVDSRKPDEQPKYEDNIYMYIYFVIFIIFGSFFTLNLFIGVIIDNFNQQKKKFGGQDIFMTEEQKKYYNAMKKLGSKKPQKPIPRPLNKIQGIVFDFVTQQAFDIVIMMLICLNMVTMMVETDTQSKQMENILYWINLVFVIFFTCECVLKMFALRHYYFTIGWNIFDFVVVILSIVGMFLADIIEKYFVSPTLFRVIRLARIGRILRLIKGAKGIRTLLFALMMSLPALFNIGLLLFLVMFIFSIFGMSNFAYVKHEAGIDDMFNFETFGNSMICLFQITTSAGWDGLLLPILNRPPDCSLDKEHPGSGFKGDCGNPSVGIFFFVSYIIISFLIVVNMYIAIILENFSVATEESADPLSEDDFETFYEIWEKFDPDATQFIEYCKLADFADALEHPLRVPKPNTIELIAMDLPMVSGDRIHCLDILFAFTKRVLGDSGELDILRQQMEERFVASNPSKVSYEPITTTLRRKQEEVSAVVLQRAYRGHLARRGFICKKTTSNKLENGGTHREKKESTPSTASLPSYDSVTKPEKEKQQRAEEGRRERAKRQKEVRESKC

[6] = target: T2, Fibroblast growth factor 14 (Homo sapiens) (UniProt Q92915); test: Binding affinity to human recombinant FGF14 expressed in Escherichia coli BL21 assessed as association rate constant by SPR analysis; conditions: filed as modulator; outline: as §2
T2 sequence (whole entry): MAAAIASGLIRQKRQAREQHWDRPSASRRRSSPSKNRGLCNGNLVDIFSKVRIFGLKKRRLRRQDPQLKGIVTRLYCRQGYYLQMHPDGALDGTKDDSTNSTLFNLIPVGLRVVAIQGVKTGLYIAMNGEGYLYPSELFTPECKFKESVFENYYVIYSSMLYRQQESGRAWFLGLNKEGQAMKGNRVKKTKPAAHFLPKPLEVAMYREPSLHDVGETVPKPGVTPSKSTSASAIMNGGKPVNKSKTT

[7] = target: T1, Sodium channel protein type 8 subunit alpha; test: Binding affinity to human recombinant Nav1.6 C-terminal domain expressed in Escherichia coli BL21 assessed as association rate constant by SPR analysis; conditions: filed as modulator; outline: as §2
Target sequence in this assay (Q9UQD0 whole entry, looked up, the tested form may be a part): as the sequence (Q9UQD0 whole entry, the tested form may be a part) above

[8] = target: T1, Sodium channel protein type 8 subunit alpha; test: Binding affinity to human recombinant Nav1.6 C-terminal domain expressed in Escherichia coli BL21 assessed as dissociation rate constant by SPR analysis; conditions: filed as modulator; outline: as §2
Target sequence in this assay (Q9UQD0 whole entry, looked up, the tested form may be a part): as the sequence (Q9UQD0 whole entry, the tested form may be a part) above

[9] = target: T3, Fibroblast growth factor 14/SCN8A (Homo sapiens) (UniProt Q9UQD0+Q92915); test: Modulation of human recombinant FGF14-Nav1.6 C-terminal domain expressed in Escherichia coli BL21 (DE3) protein-protein interaction assessed as association rate constant by SPR analysis (reference value: 2.18X10^4 +/- 1.6X10^2 /M/s); conditions: filed as modulator
Outline: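 FGF14 at 15.6–1500 nM, premixed with 10 μM compound or DMSO, flowed over CM5-bound Nav1.6 C-terminal tail (934 RU). Final 2.1% DMSO, 25 °C, 50 μL/min, 120 s association and 150 s dissociation. Blank-subtracted sensorgrams fitted to a Langmuir 1:1 model.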

[10] = target: T1, Sodium channel protein type 8 subunit alpha; test: Modulation of recombinant human Nav1.6 C-terminal tail (1763 to 1976 residues) expressed in HEK293 cells assessed as change in time constant of fast inactivation at 10 uM incubated for 30 mins by whole cell patch clamp electrophysiology assay (reference value: 1.22 +/- 0.07 ms); assay type: cell-based; conditions: filed as modulator
Outline: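 Stable HEK-Nav1.6 cells without FGF14, incubated at least 30 min in extracellular solution (mM: 140 NaCl, 3 KCl, 1 MgCl2, 1 CaCl2, 10 HEPES, 10 glucose, pH 7.3) with compound (10 or 30 μM) or 0.1% DMSO. Whole-cell recording with Cs-methanesulfonate/EGTA/NaCl/HEPES pipette solution, 70–80% compensation. Steps −100 to +60 mV; tau measured at −10 mV. Student's t-test.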
Target sequence in this assay (Q9UQD0 whole entry, looked up, the tested form may be a part): as the sequence (Q9UQD0 whole entry, the tested form may be a part) above

[11] = target: T3, Fibroblast growth factor 14/SCN8A (Homo sapiens); test: Modulation of recombinant human Nav1.6 C-terminal tail (1763 to 1976 residues)-FGF14 (64 to 252 residues) protein-protein interaction expressed in HEK293 cells assessed as long-term inactivation at depolarization cycle 3 at 10 uM incubated for 30 mins by cell patch clamp electrophysiology assay (reference value: 0.99 +/- 0.04); assay type: cell-based; conditions: filed as modulator
Outline: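 HEK-Nav1.6 cells transiently transfected with FGF14 using Lipofectamine 2000, then exposed at least 30 min to 10 μM compound or 0.1% DMSO in the pH 7.3 HEPES extracellular solution. Whole-cell patch clamp with Cs-methanesulfonate internal solution, 70–80% capacitance and series-resistance compensation. Test steps from −100 to +60 mV. Student's t-test used.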

T3 sequence (Q9UQD0 whole entry, looked up, one chain of several, the tested form may be a part): as the sequence (Q9UQD0 whole entry, the tested form may be a part) above

## COC(=O)[C@@H](NC(=O)[C@H](CCC(=O)OC(C)(C)C)NC(=O)[C@H](CC(C)C)NC(=O)[C@@H]1CCCN1C(=O)C12CC3CC(CC(C3)C1)C2)C(C)C (Adamantane1carbonyl-PLE(OtBu)V-OMe)
HEK293 [1]
  Activity: 4.7%
[2]
  IC50: 20.4 µM
HEK293 [3]
  Efficacy: 96.1%
HEK293 [4]
  inhibition: inactive
[5]
  Kd: 16.4 µM
[6]
  K: 4.66 10^3/M/s
[7]
  K: 6.23 10^4/M/s
[8]
  K: 3.57 10^-3/s
[9]
  K: 5.88 10^6/M/s
[10]
  K: 1.45 ms
[11]
  Activity: 0.81
